Assay results from the M2OR odorant receptor database.

Experiments:
Details in all cases: stereoisomer not certain
OR51I2 (Homo sapiens) = molecular target: T1, OR51I2 (Homo sapiens) (UniProt Q9H344)
T1 sequence (whole entry): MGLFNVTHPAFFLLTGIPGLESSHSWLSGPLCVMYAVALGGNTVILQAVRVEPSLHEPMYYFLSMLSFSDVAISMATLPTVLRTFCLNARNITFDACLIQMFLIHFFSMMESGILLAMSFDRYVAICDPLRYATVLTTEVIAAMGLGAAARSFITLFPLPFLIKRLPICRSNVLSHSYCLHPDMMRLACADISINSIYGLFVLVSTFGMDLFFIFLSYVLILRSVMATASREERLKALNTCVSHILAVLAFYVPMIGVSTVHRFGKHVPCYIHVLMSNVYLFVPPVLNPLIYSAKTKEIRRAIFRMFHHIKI
In short: (§1)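 Each receptor–molecule pair is labelled responsive or non-responsive (inactive) according to whether the original authors judged the measured signal statistically different from baseline. The data were taken from the main text and supplementary material of published papers and checked for typos and inconsistencies. Assay methods differed by source, with transient luciferase assays in mammalian cell lines being common.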

OR51J1 (Homo sapiens) = molecular target: T2, OR51J1 (Homo sapiens) (UniProt Q9H342)
T2 sequence (whole entry): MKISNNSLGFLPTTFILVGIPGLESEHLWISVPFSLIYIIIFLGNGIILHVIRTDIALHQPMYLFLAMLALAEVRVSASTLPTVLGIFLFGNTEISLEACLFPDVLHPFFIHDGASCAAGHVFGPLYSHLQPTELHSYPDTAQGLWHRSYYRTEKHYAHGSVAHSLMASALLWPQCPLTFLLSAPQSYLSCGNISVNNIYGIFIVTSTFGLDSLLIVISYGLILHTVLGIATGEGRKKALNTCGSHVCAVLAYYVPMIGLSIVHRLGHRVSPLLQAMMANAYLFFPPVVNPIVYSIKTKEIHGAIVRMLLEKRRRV
In short: as §1

OR51L1 (Homo sapiens) = molecular target: T3, OR51L1 (Homo sapiens) (UniProt Q8NGJ5)
T3 sequence (whole entry): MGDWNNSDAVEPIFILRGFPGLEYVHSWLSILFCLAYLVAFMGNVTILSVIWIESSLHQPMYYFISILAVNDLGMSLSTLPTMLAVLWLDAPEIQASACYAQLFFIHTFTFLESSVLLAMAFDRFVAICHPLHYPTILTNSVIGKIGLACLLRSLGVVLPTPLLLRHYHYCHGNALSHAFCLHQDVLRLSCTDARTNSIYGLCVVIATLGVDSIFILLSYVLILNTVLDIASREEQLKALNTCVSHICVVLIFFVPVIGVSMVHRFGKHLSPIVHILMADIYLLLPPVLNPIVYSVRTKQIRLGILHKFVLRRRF
In short: as §1

OR51M1 (Homo sapiens) = molecular target: T4, OR51M1 (Homo sapiens) (UniProt Q9H341)
T4 sequence (whole entry): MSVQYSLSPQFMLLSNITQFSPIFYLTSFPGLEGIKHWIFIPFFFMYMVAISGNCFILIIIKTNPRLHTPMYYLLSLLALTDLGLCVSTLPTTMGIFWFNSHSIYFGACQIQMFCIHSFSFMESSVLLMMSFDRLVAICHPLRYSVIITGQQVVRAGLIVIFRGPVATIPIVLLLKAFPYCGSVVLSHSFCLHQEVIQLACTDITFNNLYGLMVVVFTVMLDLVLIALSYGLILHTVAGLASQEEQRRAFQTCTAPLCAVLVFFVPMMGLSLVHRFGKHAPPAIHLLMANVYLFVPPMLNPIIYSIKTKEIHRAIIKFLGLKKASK
In short: as §1

OR51Q1 (Homo sapiens) = molecular target: T5, OR51Q1 (Homo sapiens) (UniProt Q8NH59)
T5 sequence (whole entry): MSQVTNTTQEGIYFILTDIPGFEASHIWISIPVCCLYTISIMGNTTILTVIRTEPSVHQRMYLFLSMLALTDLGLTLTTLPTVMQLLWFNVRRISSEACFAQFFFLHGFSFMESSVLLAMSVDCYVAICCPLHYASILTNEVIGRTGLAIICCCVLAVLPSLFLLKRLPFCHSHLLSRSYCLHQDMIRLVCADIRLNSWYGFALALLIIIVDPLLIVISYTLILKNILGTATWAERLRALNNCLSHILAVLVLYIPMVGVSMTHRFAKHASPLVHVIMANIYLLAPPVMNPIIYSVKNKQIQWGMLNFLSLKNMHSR
In short: as §1

OR51S1 (Homo sapiens) = molecular target: T6, OR51S1 (Homo sapiens) (UniProt Q8NGJ8)
T6 sequence (whole entry): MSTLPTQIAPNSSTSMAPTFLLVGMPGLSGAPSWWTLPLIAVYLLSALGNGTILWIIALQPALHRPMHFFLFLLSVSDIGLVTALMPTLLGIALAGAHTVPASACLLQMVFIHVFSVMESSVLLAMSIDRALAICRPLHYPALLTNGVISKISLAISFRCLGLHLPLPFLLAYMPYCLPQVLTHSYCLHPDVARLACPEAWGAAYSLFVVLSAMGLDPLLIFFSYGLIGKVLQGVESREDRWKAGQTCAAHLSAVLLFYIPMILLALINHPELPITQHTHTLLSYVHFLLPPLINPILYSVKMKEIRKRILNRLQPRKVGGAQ
In short: as §1

OR51V1 (Homo sapiens) = molecular target: T7, OR51V1 (Homo sapiens) (UniProt Q9H2C8)
T7 sequence (whole entry): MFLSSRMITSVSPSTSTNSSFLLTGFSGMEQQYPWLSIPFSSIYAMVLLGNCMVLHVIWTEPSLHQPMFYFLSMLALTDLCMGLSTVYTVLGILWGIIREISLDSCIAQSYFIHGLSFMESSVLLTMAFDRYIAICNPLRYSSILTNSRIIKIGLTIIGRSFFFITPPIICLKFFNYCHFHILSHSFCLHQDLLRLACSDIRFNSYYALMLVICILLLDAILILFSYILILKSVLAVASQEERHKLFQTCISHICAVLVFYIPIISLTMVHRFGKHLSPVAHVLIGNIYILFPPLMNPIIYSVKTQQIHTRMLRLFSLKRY
In short: as §1

OR52A1 (Homo sapiens) = molecular target: T8, OR52A1 (Homo sapiens) (UniProt Q9UKL2)
T8 sequence (whole entry): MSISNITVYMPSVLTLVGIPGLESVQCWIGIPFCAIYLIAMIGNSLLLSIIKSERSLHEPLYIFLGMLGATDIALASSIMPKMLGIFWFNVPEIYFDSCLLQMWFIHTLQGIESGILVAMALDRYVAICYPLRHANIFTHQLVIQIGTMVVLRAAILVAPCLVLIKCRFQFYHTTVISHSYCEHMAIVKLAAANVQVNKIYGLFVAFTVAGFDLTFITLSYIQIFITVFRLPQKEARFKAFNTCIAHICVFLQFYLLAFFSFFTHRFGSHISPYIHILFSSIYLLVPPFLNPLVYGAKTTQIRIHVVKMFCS
In short: as §1

OR51T1 (Homo sapiens) = molecular target: T9, OR51T1 (Homo sapiens) (UniProt Q8NGJ9)
T9 sequence (whole entry): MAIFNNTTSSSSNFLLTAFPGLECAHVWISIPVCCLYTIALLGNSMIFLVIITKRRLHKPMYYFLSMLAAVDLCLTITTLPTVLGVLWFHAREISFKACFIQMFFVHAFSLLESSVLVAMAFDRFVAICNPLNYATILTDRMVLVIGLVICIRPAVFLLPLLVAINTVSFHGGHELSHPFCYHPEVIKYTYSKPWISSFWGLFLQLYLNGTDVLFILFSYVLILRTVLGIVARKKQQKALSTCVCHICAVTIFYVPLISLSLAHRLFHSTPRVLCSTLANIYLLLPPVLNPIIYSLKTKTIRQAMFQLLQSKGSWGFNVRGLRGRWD
In short: as §1

OR52A4P (Homo sapiens) = molecular target: T10, OR52A4P (Homo sapiens) (UniProt A6NMU1)
T10 sequence (whole entry): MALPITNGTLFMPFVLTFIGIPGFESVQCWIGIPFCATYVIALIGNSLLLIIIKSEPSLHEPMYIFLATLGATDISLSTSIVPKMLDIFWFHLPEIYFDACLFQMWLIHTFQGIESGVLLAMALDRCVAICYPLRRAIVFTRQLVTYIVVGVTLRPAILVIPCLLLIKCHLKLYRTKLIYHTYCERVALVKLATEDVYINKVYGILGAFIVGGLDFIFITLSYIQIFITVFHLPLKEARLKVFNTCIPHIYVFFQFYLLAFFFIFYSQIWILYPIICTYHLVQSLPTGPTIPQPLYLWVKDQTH
In short: as §1
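Further: active if original authors judged signal statistically different from baseline.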

Structure (SMILES)	odorant receptor agonist call (OR51I2 (Homo sapiens))	odorant receptor agonist call (OR51J1 (Homo sapiens))	odorant receptor agonist call (OR51L1 (Homo sapiens))	odorant receptor agonist call (OR51M1 (Homo sapiens))	odorant receptor agonist call (OR51Q1 (Homo sapiens))	odorant receptor agonist call (OR51S1 (Homo sapiens))	odorant receptor agonist call (OR51V1 (Homo sapiens))	odorant receptor agonist call (OR52A1 (Homo sapiens))	odorant receptor agonist call (OR51T1 (Homo sapiens))	odorant receptor agonist call (OR52A4P (Homo sapiens))
CCC1OC(=O)C(O)=C1C (stereo not given)	inactive	inactive	inactive	inactive	inactive	inactive	inactive	inactive	–	–
CC(=O)c1c(C)c([N+](=O)[O-])c(C(C)(C)C)c([N+](=O)[O-])c1C	inactive	inactive	inactive	inactive	inactive	inactive	inactive	inactive	inactive	inactive
CCCCCCC(=O)[O-].[H+]	–	–	inactive	–	–	–	–	–	–	–
CCCCC(S)C(C)CO (stereo not given)	inactive	inactive	inactive	inactive	inactive	inactive	inactive	inactive	active	inactive
CC1=NC(C)C(C)S1 (stereo not given)	inactive	inactive	inactive	inactive	inactive	inactive	inactive	inactive	–	–
CCCCC(C)=O	–	–	inactive	–	–	–	–	–	–	–
CCC1OC(C)=C(O)C1=O (stereo not given)	inactive	inactive	inactive	inactive	inactive	inactive	inactive	inactive	–	–
CC(C)=CCCC(C)=CCO	–	–	inactive	–	–	–	–	–	–	–
CCCC(S)CCOC(C)=O (stereo not given)	inactive	inactive	inactive	inactive	inactive	inactive	inactive	inactive	–	–
CC1=C(O)C(=O)C(C)O1 (stereo not given)	inactive	inactive	inactive	inactive	inactive	inactive	inactive	inactive	–	–
CC12CCC(CC1=O)C2(C)C (stereo not given)	–	–	inactive	–	–	–	–	–	–	–
CCCCCC=O	–	–	inactive	–	–	–	–	–	–	–
CCCCCC(S)C(C)CO (stereo not given)	inactive	inactive	inactive	inactive	inactive	inactive	inactive	inactive	inactive	inactive
CCCCOC=O	–	–	inactive	–	–	–	–	–	–	–
Cc1cnc(C)c(C)n1	inactive	inactive	inactive	inactive	inactive	inactive	inactive	inactive	–	–
CCCC(C)=O	–	–	inactive	–	–	–	–	–	–	–

Structure (SMILES)	odorant receptor agonist call (OR51I2 (Homo sapiens))	odorant receptor agonist call (OR51J1 (Homo sapiens))	odorant receptor agonist call (OR51L1 (Homo sapiens))	odorant receptor agonist call (OR51M1 (Homo sapiens))	odorant receptor agonist call (OR51Q1 (Homo sapiens))	odorant receptor agonist call (OR51S1 (Homo sapiens))	odorant receptor agonist call (OR51V1 (Homo sapiens))	odorant receptor agonist call (OR52A1 (Homo sapiens))	odorant receptor agonist call (OR51T1 (Homo sapiens))	odorant receptor agonist call (OR52A4P (Homo sapiens))
CCCCCC(=O)C(C)C(C)=O (stereo not given)	inactive	inactive	inactive	inactive	inactive	inactive	inactive	inactive	inactive	inactive
CCCCC(=O)CC	–	–	inactive	–	–	–	–	–	–	–
c1ccccc1	–	–	inactive	–	–	–	–	–	–	–
CC(CO)CS (stereo not given)	inactive	inactive	inactive	inactive	inactive	inactive	inactive	inactive	inactive	inactive
CC1CCCCCCCCCCCCC(=O)C1 (stereo not given)	inactive	inactive	inactive	inactive	inactive	inactive	inactive	inactive	inactive	inactive
CC1=C(O)C(=O)OC1C (stereo not given)	inactive	inactive	inactive	inactive	inactive	inactive	inactive	inactive	–	–
CCCCCCC=CCCC=O	inactive	inactive	inactive	inactive	inactive	inactive	inactive	inactive	inactive	–
O=c1ccc2ccccc2o1	–	–	inactive	–	–	–	–	–	–	–
O=C(c1ccccc1)c1ccccc1	–	–	inactive	–	–	–	–	–	–	–
CCCCCC(=O)CC	–	–	inactive	–	–	–	–	–	–	–
CCCCCCCC(C)=O	–	–	inactive	–	–	–	–	–	–	–
CCC(S)C(C)CO (stereo not given)	inactive	inactive	inactive	inactive	inactive	inactive	inactive	inactive	inactive	inactive
CCCCCC1CCCC(=O)O1 (stereo not given)	inactive	inactive	inactive	inactive	inactive	inactive	inactive	inactive	inactive	inactive
CCCCCCCCCCO	–	–	inactive	–	–	–	–	–	–	–
CCCCCCCCC(=O)O	–	–	–	–	–	–	–	inactive	–	–
